Key:
[1] = biological target: Voltage-gated inwardly rectifying potassium channel KCNH2 (Homo sapiens, UniProt Q12809); assay: Inhibition of human ERG tail current by electrophysiological assay relative to control
Outline: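 HEK cells, whole-cell electrophysiology. hERG tail current recorded at −40 mV after a depolarizing step to +30 mV; n = 3.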

[2] = Oral bioavailability in CD-1 mouse at 3 mg/kg measured upto 24 hrs by LC-MS/MS analysis; format: ADME, organism-based; conditions: in vivo
Outline: (§1)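 Single iv and oral (suspension) dosing; iv/po doses 1/10 mg/kg in SD rat, 1/3 mg/kg in CD-1 mouse and beagle dog. Plasma PK parameters are means from two to three animals per species.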

Rattus norvegicus [3] = assay: Effect on haloperidol-induced catalepsy in rat assessed as reduction in mean latency to withdraw at 0.3 mg/kg, po (reference value: 43.4 +/- 4.3 sec); format: functional
Outline: (§2)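 Rat haloperidol-induced catalepsy model with oral test dosing at 0.3, 1 and 3 mg/kg alongside vehicle-treated controls. Read-out is latency to withdraw, also expressed as % reversal of catalepsy. Groups compared by ANOVA.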

[4] = Volume of distribution at steady state in Sprague-Dawley rat at 1.0 mg/kg, iv measured upto 24 hrs by LC-MS/MS analysis; format: ADME, organism-based; conditions: in vivo, read-out: Vdss
Outline: (§3)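 Pharmacokinetics in Sprague-Dawley rat, CD-1 mouse and beagle dog. Intravenous dose was 1 mg/kg in each species. Oral doses were given as a suspension: 10 mg/kg in rat, 3 mg/kg in mouse and dog. Each parameter is the mean of two to three animals.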

CYP1A2 [5] = biological target: T1, CYP1A2 (Homo sapiens, UniProt P05177); assay: Induction of CYP1A2 in human hepatocytes relative to control; format: ADME, cell-based, Hepatocyte
T1 sequence (P05177 whole entry): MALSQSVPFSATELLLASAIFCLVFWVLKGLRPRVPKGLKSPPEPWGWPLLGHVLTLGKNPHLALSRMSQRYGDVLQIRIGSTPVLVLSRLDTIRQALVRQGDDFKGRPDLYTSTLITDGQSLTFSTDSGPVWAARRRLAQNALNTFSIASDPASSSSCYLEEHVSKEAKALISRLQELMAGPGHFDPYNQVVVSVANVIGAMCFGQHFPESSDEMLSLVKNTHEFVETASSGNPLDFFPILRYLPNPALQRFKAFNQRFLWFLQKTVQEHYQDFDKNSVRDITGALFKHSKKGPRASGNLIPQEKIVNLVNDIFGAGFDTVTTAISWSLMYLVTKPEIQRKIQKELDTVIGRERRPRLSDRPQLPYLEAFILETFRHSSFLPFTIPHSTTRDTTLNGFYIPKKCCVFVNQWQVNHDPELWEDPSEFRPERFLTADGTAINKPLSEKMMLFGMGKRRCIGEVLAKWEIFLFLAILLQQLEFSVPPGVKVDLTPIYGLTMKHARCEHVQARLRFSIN

[6] = Elimination half life in Beagle dog at 1 mg/kg, iv measured upto 24 hrs by LC-MS/MS analysis; format: ADME, organism-based, Canis lupus familiaris; conditions: in vivo, read-out: beta t1/2 (converted); outline: as §1
[7] = Antagonist activity at human muscarinic acetylcholine M4 receptor expressed in CHO cells assessed as inhibition of acetylcholine-induced calcium mobilization relative to control; format: cell-based; design: concentration or dose not given beside the values; conditions: concentration not given here
Outline: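 CHO cells stably transfected with human M4 were pretreated with the compound, then stimulated with an EC80 concentration of acetylcholine. The response was read as calcium mobilization, and IC50 was derived from the concentration-response. Each experiment was run in triplicate.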

Rattus norvegicus [8] = assay: Reversal of haloperidol-induced catalepsy in po dosed rat; format: functional, organism-based; outline: as §2
[9] = Clearance in Sprague-Dawley rat plasma at 1.0 mg/kg, iv measured upto 24 hrs by LC-MS/MS analysis; format: ADME, organism-based; outline: as §1
CYP1A2 [10] = biological target: T1, CYP1A2; assay: Inhibition of CYP1A2 in human liver microsomes using phenacetin as substrate preincubated for 15 mins followed by NADPH addition and measured after 8 mins by LC-MS/MS analysis; format: ADME; conditions: human, liver microsomes, probe phenacetin; time 23 min; read-out: INH
Outline: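 Cocktail CYP450 inhibition assay run in human liver microsomes.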

[11] = Tmax in Beagle dog at 3 mg/kg, po measured upto 24 hrs by LC-MS/MS analysis; format: ADME, organism-based, Canis lupus familiaris; conditions: in vivo; outline: as §3
CYP3A4 = CYP3A4 (Homo sapiens, UniProt P08684); assay: Induction of CYP3A4 in human hepatocytes; format: ADME, cell-based, Hepatocyte
Chain of CYP3A4 (P08684 whole entry): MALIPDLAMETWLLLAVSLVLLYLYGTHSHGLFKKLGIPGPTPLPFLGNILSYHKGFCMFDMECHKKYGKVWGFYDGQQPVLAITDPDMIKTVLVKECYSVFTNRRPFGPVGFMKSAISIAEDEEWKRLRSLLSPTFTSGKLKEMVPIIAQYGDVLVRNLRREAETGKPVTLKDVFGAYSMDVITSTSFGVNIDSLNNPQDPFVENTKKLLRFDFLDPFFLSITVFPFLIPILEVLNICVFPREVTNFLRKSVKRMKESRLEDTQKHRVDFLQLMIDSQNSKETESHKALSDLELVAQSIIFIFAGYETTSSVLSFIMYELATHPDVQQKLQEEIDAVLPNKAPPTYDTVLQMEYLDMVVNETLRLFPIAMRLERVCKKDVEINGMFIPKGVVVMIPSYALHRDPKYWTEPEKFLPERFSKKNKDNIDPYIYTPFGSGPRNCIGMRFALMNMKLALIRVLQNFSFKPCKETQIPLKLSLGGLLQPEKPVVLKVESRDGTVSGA

Cytochrome P450 2C19 = Cytochrome P450 2C19 (Homo sapiens, UniProt P33261); assay: Time dependent inhibition of CYP2C19 (unknown origin); format: ADME
Chain of Cytochrome P450 2C19 (P33261 whole entry): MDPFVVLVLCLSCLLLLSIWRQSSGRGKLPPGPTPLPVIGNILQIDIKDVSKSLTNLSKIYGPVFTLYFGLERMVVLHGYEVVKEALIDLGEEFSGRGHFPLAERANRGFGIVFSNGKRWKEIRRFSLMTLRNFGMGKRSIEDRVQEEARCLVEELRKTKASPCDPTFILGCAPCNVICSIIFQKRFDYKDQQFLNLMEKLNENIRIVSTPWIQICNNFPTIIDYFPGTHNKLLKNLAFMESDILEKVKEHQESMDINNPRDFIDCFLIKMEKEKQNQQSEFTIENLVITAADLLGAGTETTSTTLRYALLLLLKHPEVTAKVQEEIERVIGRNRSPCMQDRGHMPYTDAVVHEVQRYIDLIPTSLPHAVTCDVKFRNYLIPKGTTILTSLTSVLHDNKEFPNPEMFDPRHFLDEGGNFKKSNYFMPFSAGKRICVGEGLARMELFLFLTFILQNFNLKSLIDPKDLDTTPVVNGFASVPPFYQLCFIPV

Rattus norvegicus [12] = assay: Reversal of haloperidol-induced catalepsy in rat at 1.0 mg/kg, po relative to control; format: functional; outline: as §2
CYP2B6 = CYP2B6 (Homo sapiens, UniProt P20813); assay: Induction of CYP2B6 in human hepatocytes relative to control; format: ADME, cell-based, Hepatocyte
Chain of CYP2B6 (P20813 whole entry): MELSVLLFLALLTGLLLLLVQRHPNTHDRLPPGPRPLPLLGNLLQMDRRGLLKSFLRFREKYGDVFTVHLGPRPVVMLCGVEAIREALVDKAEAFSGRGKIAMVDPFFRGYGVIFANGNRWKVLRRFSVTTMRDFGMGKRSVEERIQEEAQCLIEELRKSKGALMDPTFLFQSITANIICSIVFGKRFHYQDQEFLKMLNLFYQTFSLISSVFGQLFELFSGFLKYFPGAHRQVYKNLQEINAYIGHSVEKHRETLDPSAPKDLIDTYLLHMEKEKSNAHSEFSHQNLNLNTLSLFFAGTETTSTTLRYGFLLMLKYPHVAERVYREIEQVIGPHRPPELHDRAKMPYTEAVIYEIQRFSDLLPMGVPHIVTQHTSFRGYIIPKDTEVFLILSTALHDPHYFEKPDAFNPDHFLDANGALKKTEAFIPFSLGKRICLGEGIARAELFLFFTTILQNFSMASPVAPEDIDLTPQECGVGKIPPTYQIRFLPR

[13] = Clearance in Beagle dog plasma at 1.0 mg/kg, iv measured upto 24 hrs by LC-MS/MS analysis; format: ADME, organism-based, Canis lupus familiaris; outline: as §1
[14] = Ratio of free drug concentration in CSF to plasma of Sprague-Dawley rat at 1 mg/kg, iv; format: ADME, organism-based
[15] = biological target: Muscarinic acetylcholine receptor M3 (Homo sapiens, UniProt P20309); assay: Antagonist activity at human muscarinic M3 receptor expressed in CHO cells co-expressing Gqi5 assessed as inhibition of acetylcholine-induced calcium mobilization; format: functional
Chain of Muscarinic acetylcholine receptor M3 (P20309 whole entry): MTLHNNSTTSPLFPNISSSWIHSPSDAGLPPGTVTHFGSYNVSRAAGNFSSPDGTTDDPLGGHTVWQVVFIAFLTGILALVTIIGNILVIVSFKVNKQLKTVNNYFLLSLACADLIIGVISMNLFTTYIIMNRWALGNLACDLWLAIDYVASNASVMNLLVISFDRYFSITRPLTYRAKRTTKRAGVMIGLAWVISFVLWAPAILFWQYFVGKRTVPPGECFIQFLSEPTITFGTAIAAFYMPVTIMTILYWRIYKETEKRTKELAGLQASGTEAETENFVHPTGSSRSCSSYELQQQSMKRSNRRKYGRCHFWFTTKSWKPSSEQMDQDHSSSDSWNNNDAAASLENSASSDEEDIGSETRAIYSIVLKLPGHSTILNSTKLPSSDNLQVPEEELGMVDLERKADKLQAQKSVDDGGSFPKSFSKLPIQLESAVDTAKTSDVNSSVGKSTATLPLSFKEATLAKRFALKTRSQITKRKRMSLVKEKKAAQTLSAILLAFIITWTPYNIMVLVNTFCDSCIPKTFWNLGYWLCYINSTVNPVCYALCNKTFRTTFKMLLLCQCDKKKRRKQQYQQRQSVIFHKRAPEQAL
Outline: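 CHO cells stably transfected with the given human mAChR subtype. Compound added before an EC80 concentration of acetylcholine; antagonism read as calcium mobilization. One independent determination in triplicate.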

[16] = Ratio of free drug concentration in brain to plasma of rat at 1 mg/kg, po after 1 hr; format: ADME, organism-based
Outline: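 At the end of the catalepsy study, 1 h after a 1 mg/kg oral dose in rats, total brain/plasma (Kp) and unbound brain/plasma (Kp,uu) ratios were determined.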

CYP1A2 [17] = biological target: T1, CYP1A2; assay: Induction of CYP1A2 in human hepatocytes; format: ADME, cell-based, Hepatocyte
[18] = Cmax in Sprague-Dawley rat at 10 mg/kg, po measured upto 24 hrs by LC-MS/MS analysis; format: ADME, organism-based; design: route oral, dose 10 mg/kg, time <=24; conditions: in vivo; outline: as §1
[19] = biological target: Sigma non-opioid intracellular receptor 1 (Homo sapiens, UniProt Q99720); assay: Inhibition of human sigma1 receptor by radioligand binding assay
Chain of Sigma non-opioid intracellular receptor 1 (Q99720 whole entry): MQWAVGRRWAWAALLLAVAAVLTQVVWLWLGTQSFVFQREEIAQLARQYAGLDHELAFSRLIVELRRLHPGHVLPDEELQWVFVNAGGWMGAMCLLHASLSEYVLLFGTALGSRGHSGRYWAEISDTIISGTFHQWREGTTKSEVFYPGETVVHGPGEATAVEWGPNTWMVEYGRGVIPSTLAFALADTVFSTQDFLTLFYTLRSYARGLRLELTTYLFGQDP

[20] = Cmax in Beagle dog at 3 mg/kg, po measured upto 24 hrs by LC-MS/MS analysis; format: ADME, organism-based, Canis lupus familiaris; design: route oral, dose 3 mg/kg, time <=24; conditions: in vivo; outline: as §1
Rattus norvegicus [21] = assay: Reversal of haloperidol-induced catalepsy in rat at 0.3 mg/kg, po relative to control; format: functional; outline: as §2
[22] = Tmax in CD-1 mouse at 3 mg/kg, po measured upto 24 hrs by LC-MS/MS analysis; format: ADME, organism-based; conditions: in vivo; outline: as §3
[23] = Ratio of free drug concentration in brain to plasma of Sprague-Dawley rat at 1 mg/kg, iv; format: ADME, organism-based; conditions: read-out: K(p,uu,brain)
[24] = Oral bioavailability in Sprague-Dawley rat at 10 mg/kg measured upto 24 hrs by LC-MS/MS analysis; format: ADME, organism-based; conditions: in vivo; outline: as §1
Rattus norvegicus [25] = assay: Effect on haloperidol-induced catalepsy in rat assessed as reduction in mean latency to withdraw at 1 mg/kg, po (reference value: 43.4 +/- 4.3 sec); format: functional; outline: as §2

Chain of Voltage-gated inwardly rectifying potassium channel KCNH2 (Q12809 whole entry): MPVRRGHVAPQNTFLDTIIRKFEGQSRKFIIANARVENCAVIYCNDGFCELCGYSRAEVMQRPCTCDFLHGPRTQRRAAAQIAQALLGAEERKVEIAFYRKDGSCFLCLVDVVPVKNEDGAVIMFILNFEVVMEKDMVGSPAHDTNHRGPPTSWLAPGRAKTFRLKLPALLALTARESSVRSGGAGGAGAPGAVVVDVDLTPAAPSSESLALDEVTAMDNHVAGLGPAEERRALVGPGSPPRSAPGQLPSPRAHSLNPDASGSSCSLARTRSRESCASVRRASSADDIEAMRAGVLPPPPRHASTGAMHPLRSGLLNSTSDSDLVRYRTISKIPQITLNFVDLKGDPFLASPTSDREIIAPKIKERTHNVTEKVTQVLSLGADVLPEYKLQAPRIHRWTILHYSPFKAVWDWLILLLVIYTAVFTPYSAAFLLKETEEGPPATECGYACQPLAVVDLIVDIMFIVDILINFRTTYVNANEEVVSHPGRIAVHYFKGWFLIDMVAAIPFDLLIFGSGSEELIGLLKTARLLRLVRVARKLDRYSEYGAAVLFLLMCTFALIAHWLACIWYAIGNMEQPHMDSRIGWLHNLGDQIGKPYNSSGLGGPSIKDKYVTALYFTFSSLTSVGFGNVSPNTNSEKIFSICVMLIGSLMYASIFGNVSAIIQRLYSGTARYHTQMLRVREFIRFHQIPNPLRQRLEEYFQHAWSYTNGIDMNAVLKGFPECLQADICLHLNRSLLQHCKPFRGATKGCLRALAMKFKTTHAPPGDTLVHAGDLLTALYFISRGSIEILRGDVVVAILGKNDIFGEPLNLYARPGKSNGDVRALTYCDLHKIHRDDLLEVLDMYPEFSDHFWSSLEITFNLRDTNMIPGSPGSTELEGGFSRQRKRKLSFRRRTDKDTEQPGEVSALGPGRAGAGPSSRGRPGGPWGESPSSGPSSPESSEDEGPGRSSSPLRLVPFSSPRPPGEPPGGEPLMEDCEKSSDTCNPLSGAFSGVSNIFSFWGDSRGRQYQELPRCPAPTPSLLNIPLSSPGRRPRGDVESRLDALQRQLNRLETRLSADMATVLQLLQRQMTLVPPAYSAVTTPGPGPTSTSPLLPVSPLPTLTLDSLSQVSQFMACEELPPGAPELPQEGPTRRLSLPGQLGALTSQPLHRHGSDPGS

Fc1cc(F)c(F)c(-c2ccc(N[C@H]3C[C@@H]4CN(CC5CCOCC5)C[C@@H]4C3)nn2)c1
inhibition (INH) [1]: 94%
bioavailability [2]: ≥ 100%
Activity (Rattus norvegicus [3]): 32 s
Vd [4]: 6.7 L/kg
Emax (CYP1A2 [5]): 2.1%
half-life [6]: 900 min
inhibition [7]: 3%
inhibition ([7]; tested as the 2H-labelled form): 3%
Activity (Rattus norvegicus [8]): Dose-Dependent Effect
clearance [9]: 6.1 mL/min/kg
IC50 at 8 min (CYP1A2 [10]): > 30 µM
Tmax [11]: 17 h
EC50 (CYP3A4): 1900 nM
IC50 (Cytochrome P450 2C19): > 100 µM
Activity (Rattus norvegicus [12]): 50.9%
Emax (CYP2B6): 2.1%
clearance [13]: 43 mL/min/kg
Kp uu [14]: 0.24
IC50 [15]: > 10 µM
Kp uu at 1 h [16]: 0.32
EC50 (CYP1A2 [17]): 1900 nM
Cmax [18]: 17000 ng/mL
Ki [19]: 16.9 nM
Cmax [20]: 70 ng/mL
Activity (Rattus norvegicus [21]): 26.2%
Tmax [22]: 6.67 h
Kp uu [23]: 0.61
bioavailability [24]: ≥ 100%
Activity (Rattus norvegicus [25]): 21.3 s

Reference: ChEMBL document CHEMBL4837245, “Discovery of VU6028418: A Highly Selective and Orally Bioavailable M4 Muscarinic Acetylcholine Receptor Antagonist” (ACS Med Chem Lett, 2021)
